# Tests used:
# Assay type in all cases: functional
# [1] = tested on: Pseudomonas aeruginosa; experiment: Antimicrobial activity against beta-lactam resistant Pseudomonas aeruginosa PAO1 by broth microdilution method
# Method in brief: (§1)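 Broth microdilution MICs per CLSI M100-S18, over 0.12 to 256 μg/ml. Strains are PAO1 and its mutants. oprD mutants were selected overnight on Mueller-Hinton agar with 4 μg/ml imipenem, passaged antibiotic-free, then confirmed by oprD amplification and sequencing. PAO1 and ATCC 27853 were run alongside as quality controls.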
# [2] = tested on: Pseudomonas aeruginosa; experiment: Antimicrobial activity against beta-lactam resistant Pseudomonas aeruginosa PAO1 deficient in ampD gene selected in vitro after antipseudomonal treatment of intensive care unit patient by broth microdilution method; method in brief: as §1
# [3] = tested on: Pseudomonas aeruginosa; experiment: Antimicrobial activity against beta-lactam resistant Pseudomonas aeruginosa PAO1 deficient in ampD and ampDh3 gene selected in vitro after antipseudomonal treatment of intensive care unit patient by broth microdilution method; method in brief: as §1
# [4] = tested on: Pseudomonas aeruginosa; experiment: Antimicrobial activity against beta-lactam resistant Pseudomonas aeruginosa PAO1 deficient in ampD, […] gene selected in vitro after antipseudomonal treatment of intensive care unit patient by broth microdilution method; method in brief: as §1
# [5] = tested on: Pseudomonas aeruginosa; experiment: Antimicrobial activity against beta-lactam resistant Pseudomonas aeruginosa PAO1 deficient in ampD and dacB gene selected in vitro after antipseudomonal treatment of intensive care unit patient by broth microdilution method; method in brief: as §1
# [6] = tested on: Pseudomonas aeruginosa; experiment: Antimicrobial activity against beta-lactam resistant Pseudomonas aeruginosa PAOD1 harboring oprD spontaneous mutant selected in vitro after antipseudomonal treatment of intensive care unit patient by broth microdilution method; method in brief: as §1
# [7] = tested on: Pseudomonas aeruginosa; experiment: Antimicrobial activity against beta-lactam resistant Pseudomonas aeruginosa PAOD2 harboring oprD spontaneous mutant selected in vitro after antipseudomonal treatment of intensive care unit patient by broth microdilution method; method in brief: as §1
# [8] = tested on: Pseudomonas aeruginosa; experiment: Antimicrobial activity against beta-lactam resistant Pseudomonas aeruginosa PAOD3 harboring oprD spontaneous mutant selected in vitro after antipseudomonal treatment of intensive care unit patient by broth microdilution method; method in brief: as §1
# [9] = tested on: Pseudomonas aeruginosa; experiment: Antimicrobial activity against beta-lactam resistant Pseudomonas aeruginosa PAOD1 harboring oprD spontaneous mutant and deficient in ampD gene selected in vitro after antipseudomonal treatment of intensive care unit patient by broth microdilution method; method in brief: as §1
# [10] = tested on: Pseudomonas aeruginosa; experiment: Antimicrobial activity against beta-lactam resistant Pseudomonas aeruginosa PAOD2 harboring oprD spontaneous mutant and deficient in ampD gene by selected in vitro after antipseudomonal treatment of intensive care unit patient by broth microdilution method; method in brief: as §1
# [11] = tested on: Pseudomonas aeruginosa; experiment: Antimicrobial activity against beta-lactam resistant beta-lactam resistant Pseudomonas aeruginosa PAOD3 harboring oprD spontaneous mutant and deficient in ampD gene selected in vitro after antipseudomonal treatment of intensive care unit patient by broth microdilution method; method in brief: as §1
# [12] = tested on: Pseudomonas aeruginosa; experiment: Antimicrobial activity against beta-lactam resistant Pseudomonas aeruginosa PAOD1 harboring oprD spontaneous mutant and deficient in dacB gene selected in vitro after antipseudomonal treatment of intensive care unit patient by broth microdilution method; method in brief: as §1
# [13] = tested on: Pseudomonas aeruginosa; experiment: Antimicrobial activity against beta-lactam resistant Pseudomonas aeruginosa PAOD2 harboring oprD spontaneous mutant and deficient in dacB gene selected in vitro after antipseudomonal treatment of intensive care unit patient by broth microdilution method; method in brief: as §1
# [14] = tested on: Pseudomonas aeruginosa; experiment: Antimicrobial activity against beta-lactam resistant Pseudomonas aeruginosa PAOD3 harboring oprD spontaneous mutant and deficient in dacB gene selected in vitro after antipseudomonal treatment of intensive care unit patient by broth microdilution method; method in brief: as §1
# [15] = tested on: Pseudomonas aeruginosa; experiment: Antimicrobial activity against Pseudomonas aeruginosa clinical isolate selected in vitro after antipseudomonal treatment of intensive care unit patient by broth microdilution method
# Method in brief: (§2)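 MICs by standard CLSI broth microdilution (M100-S18) at 0.12 to 256 μg/ml. The isolates are sequential P. aeruginosa isolates that emerged during antipseudomonal therapy of patients in a Spanish ICU (2002–2003). P. aeruginosa PAO1 and ATCC 27853 were run in parallel for quality control.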
# [16] = tested on: Pseudomonas aeruginosa; experiment: Antimicrobial activity against Ceftazidime resistant Pseudomonas aeruginosa clinical isolate selected in vitro after antipseudomonal treatment of intensive care unit patient by broth microdilution method; method in brief: as §2
# [17] = tested on: Pseudomonas aeruginosa; experiment: Antimicrobial activity against cefipime resistant Pseudomonas aeruginosa clinical isolate selected in vitro after antipseudomonal treatment of intensive care unit patient by broth microdilution method; method in brief: as §2
# [18] = tested on: Pseudomonas aeruginosa; experiment: Antimicrobial activity against PIP-tazobactam resistant Pseudomonas aeruginosa clinical isolate selected in vitro after antipseudomonal treatment of intensive care unit patient by broth microdilution method; method in brief: as §2
# [19] = tested on: Pseudomonas aeruginosa; experiment: Antimicrobial activity against Imipenem resistant Pseudomonas aeruginosa clinical isolate selected in vitro after antipseudomonal treatment of intensive care unit patient by broth microdilution method; method in brief: as §2
# [20] = tested on: Pseudomonas aeruginosa; experiment: Antimicrobial activity against meropenem resistant Pseudomonas aeruginosa clinical isolate selected in vitro after antipseudomonal treatment of intensive care unit patient by broth microdilution method; method in brief: as §2
# [21] = tested on: Pseudomonas aeruginosa; experiment: Antimicrobial activity against ciprofloxacin resistant Pseudomonas aeruginosa clinical isolate selected in vitro after antipseudomonal treatment of intensive care unit patient by broth microdilution method; method in brief: as §2
# [22] = tested on: Pseudomonas aeruginosa; experiment: Antimicrobial activity against multidrug resistant Pseudomonas aeruginosa clinical isolate selected in vitro after antipseudomonal treatment of intensive care unit patient by broth microdilution method; method in brief: as §2
# [23] = tested on: Pseudomonas aeruginosa; experiment: Antimicrobial activity against pan-beta-lactam resistant Pseudomonas aeruginosa clinical isolate selected in vitro after antipseudomonal treatment of intensive care unit patient by broth microdilution method; method in brief: as §2
# [24] = tested on: Pseudomonas aeruginosa; experiment: Antimicrobial activity against Pseudomonas aeruginosa AmpC overexpressing clinical isolate selected in vitro after antipseudomonal treatment of intensive care unit patient by broth microdilution method; method in brief: as §2
# [25] = tested on: Pseudomonas aeruginosa; experiment: Antimicrobial activity against Pseudomonas aeruginosa by after 18-20 hrs agar dilution method
# [26] = tested on: Pseudomonas aeruginosa; experiment: Antimicrobial activity against cefipime resistant Pseudomonas aeruginosa by microdilution method
# [27] = tested on: Pseudomonas aeruginosa; experiment: Antimicrobial activity against cefipime resistant Pseudomonas aeruginosa overexpressing MexXY-OprM gene by microdilution method
# [28] = tested on: Pseudomonas aeruginosa; experiment: Antimicrobial activity against metallo beta-lactamase producing Pseudomonas aeruginosa isolates
# [29] = tested on: Pseudomonas aeruginosa; experiment: Antimicrobial activity against extended spectrum beta-lactamase producing Pseudomonas aeruginosa isolates by broth microdilution method
# [30] = tested on: Pseudomonas aeruginosa; experiment: Antimicrobial activity against beta-lactam resistant Pseudomonas aeruginosa PA01 deficient in dacB gene by broth microdilution method; method in brief: as §1
# [31] = tested on: Pseudomonas aeruginosa; experiment: Antimicrobial activity against Pseudomonas aeruginosa clinical isolate assessed as resistant isolates selected in vitro after antipseudomonal treatment of intensive care unit patient by CLSI method
smiles,measurement,setting,value
Cn1c(N)c(NC(=O)NCCN)c[n+]1CC1=C(C(=O)O)N2C(=O)[C@@H](NC(=O)/C(=N\OC(C)(C)C(=O)[O-])c3nsc(N)n3)[C@H]2SC1 [CEFTOLOZANE],MIC,[1],0.5 µg/mL
same,MIC,[2],0.5 µg/mL
same,MIC,[3],1 µg/mL
same,MIC,[4],1 µg/mL
same,MIC,[5],2 µg/mL
same,MIC,[6],0.5 µg/mL
same,MIC,[7],0.5 µg/mL
same,MIC,[8],0.5 µg/mL
same,MIC,[9],0.5 µg/mL
same,MIC,[10],0.5 µg/mL
same,MIC,[11],0.5 µg/mL
same,MIC,[12],0.5 µg/mL
same,MIC,[13],0.5 µg/mL
same,MIC,[14],0.5 µg/mL
same,MIC50,[15],0.5 µg/mL
same,MIC80,[15],0.53 µg/mL
same,MIC90,[15],2 µg/mL
same,GM MIC,[16],0.94 µg/mL
same,MIC50,[16],1 µg/mL
same,MIC90,[16],4 µg/mL
same,GM MIC,[17],0.91 µg/mL
same,MIC50,[17],1 µg/mL
same,MIC90,[17],4 µg/mL
same,GM MIC,[18],1.59 µg/mL
same,MIC50,[18],1 µg/mL
same,MIC90,[18],4 µg/mL
same,GM MIC,[19],0.84 µg/mL
same,MIC50,[19],0.5 µg/mL
same,MIC90,[19],4 µg/mL
same,GM MIC,[20],0.86 µg/mL
same,MIC50,[20],0.5 µg/mL
same,MIC90,[20],4 µg/mL
same,MIC,[21],0.88 µg/mL
same,MIC50,[21],1 µg/mL
same,MIC90,[21],4 µg/mL
same,MIC,[22],1.83 µg/mL
same,MIC,[23],2.53 µg/mL
same,MIC,[24],0.71 µg/mL
same,MIC50,[24],1 µg/mL
same,MIC90,[24],4 µg/mL
same,Ratio,[25],-0.5
same,MIC,[26],1 µg/mL
same,MIC,[27],1 µg/mL
same,Ratio,[28],0.25
same,MIC,[29],> 8 µg/mL
same,MIC,[30],1 µg/mL
C[C@@H](O)[C@H]1C(=O)N2C(C(=O)O)=C(SCCNC=N)C[C@H]12 [IMIPENEM ANHYDROUS],MIC,[1],2 µg/mL
same,MIC,[2],2 µg/mL
same,MIC,[3],2 µg/mL
same,MIC,[4],1 µg/mL
same,MIC,[5],2 µg/mL
same,MIC,[6],16 µg/mL
same,MIC,[7],8 µg/mL
same,MIC,[8],16 µg/mL
same,MIC,[9],16 µg/mL
same,MIC,[10],16 µg/mL
same,MIC,[11],16 µg/mL
same,MIC,[12],16 µg/mL
same,MIC,[13],16 µg/mL
same,MIC,[14],16 µg/mL
same,Activity,[31],57%
same,MIC,[30],2 µg/mL
C[C@@H](O)[C@H]1C(=O)N2C(C(=O)O)=C(S[C@@H]3CN[C@H](C(=O)N(C)C)C3)[C@H](C)[C@H]12 [MEROPENEM],MIC,[1],0.5 µg/mL
same,MIC,[2],2 µg/mL
same,MIC,[3],2 µg/mL
same,MIC,[4],1 µg/mL
same,MIC,[5],2 µg/mL
same,MIC,[6],1 µg/mL
same,MIC,[7],2 µg/mL
same,MIC,[8],2 µg/mL
same,MIC,[9],8 µg/mL
same,MIC,[10],8 µg/mL
same,MIC,[11],8 µg/mL
same,MIC,[12],4 µg/mL
same,MIC,[13],4 µg/mL
same,MIC,[14],4 µg/mL
same,Activity,[31],52%
same,MIC,[30],0.5 µg/mL
CCN1CCN(C(=O)N[C@@H](C(=O)N[C@@H]2C(=O)N3[C@@H]2SC(C)(C)[C@@H]3C(=O)O)c2ccccc2)C(=O)C1=O [PIPERACILLIN],MIC,[1],4 µg/mL
same,MIC,[2],16 µg/mL
same,MIC,[3],128 µg/mL
same,MIC,[4],64 µg/mL
same,MIC,[5],64 µg/mL
same,MIC,[6],> 256 µg/mL
same,MIC,[7],4 µg/mL
same,MIC,[8],4 µg/mL
same,MIC,[9],4 µg/mL
same,MIC,[10],32 µg/mL
same,MIC,[11],64 µg/mL
same,MIC,[12],64 µg/mL
same,MIC,[13],64 µg/mL
same,MIC,[14],64 µg/mL
same,MIC,[30],64 µg/mL

# Source: ChEMBL document CHEMBL1240405, “Activity of a new cephalosporin, CXA-101 (FR264205), against beta-lactam-resistant Pseudomonas aeruginosa mutants selected in vitro and after antipseudomonal treatment of intensive care unit patients” (2010)
